Test results from publication PMC11295983 (ESMO Open, 2024).
Like-named read-outs stand apart in the source and are kept apart here. Values belong to the compound of their own block, whether it stands above or below them.

Assays:
[1] = test system: patients with advanced malignancies; conditions: monotherapy, parts 1 and 2; cited from earlier work
pFGFR2α = conditions: based on in vivo experiments; no reference given; cited from earlier work
advanced malignancies = conditions: monotherapy, cited from earlier work
phosphorylated FGFR2α = phosphorylated FGFR2α (Homo sapiens, UniProt P21802); type: cell-based
Procedure, shortened: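 Patients take oral pemigatinib once daily on 21-day cycles, continuous or intermittent, with combination therapy (e.g. i.v. docetaxel 75 mg/m² q3w, i.v. pembrolizumab 200 mg q3w). Steady-state trough is cycle 1 day 14, 0-24 h. Values are mean (SE) inhibition.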

advanced solid tumors = assay: Investigator-assessed tumor response per RECIST v1.1, FIGHT-101 part 3; type: in vivo, human
[2] = test system: patients with advanced solid tumor malignancies; assay: Safety and tolerability; type: in vivo, human
Procedure, shortened: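 Patients are ≥18 years with solid tumors that progressed after ≥1 prior line. They self-administer oral pemigatinib 9, 13.5 or 20 mg q.d. on 21-day cycles, continuous or intermittent, combined with chemotherapy, trastuzumab or anti-PD-1 antibody until progression or toxicity. Interruption and dose adjustment are allowed. AE frequency, duration and severity are summarized descriptively for patients receiving ≥1 dose.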

[3] = both the 9-mg and 13.5-mg doses of pemigatinib

Chain of phosphorylated FGFR2α (P21802 431-767 limits assumed): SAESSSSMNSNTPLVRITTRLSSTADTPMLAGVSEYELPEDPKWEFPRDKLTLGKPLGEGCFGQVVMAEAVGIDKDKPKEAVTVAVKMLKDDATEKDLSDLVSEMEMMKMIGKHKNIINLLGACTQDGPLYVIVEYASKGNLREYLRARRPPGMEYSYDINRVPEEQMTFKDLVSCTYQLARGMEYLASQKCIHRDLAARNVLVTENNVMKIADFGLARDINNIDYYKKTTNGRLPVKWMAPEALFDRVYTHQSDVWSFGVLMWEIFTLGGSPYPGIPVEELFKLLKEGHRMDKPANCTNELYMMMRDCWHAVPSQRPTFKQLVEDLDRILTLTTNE

Compound: CCN1C(=O)N(c2c(F)c(OC)cc(OC)c2F)Cc2cnc3[nH]c(CN4CCOCC4)cc3c21 [pemigatinib]
Alopecia, patients [1]: 31.3%
Diarrhea, patients [1]: 32.0%
Dose reductions, patients [1]: 4.6%
Dry mouth, patients [1]: 38.3%
Fatigue, patients [1]: 39.1%
Hyperphosphatemia, patients [1]: 75.0%
Patients who discontinued pemigatinib because of TEAEs [1]: 10.2%
Pemigatinib interruption used to manage TEAEs, patients [1]: 51.6%
Stomatitis, patients [1]: 34.4%
IC50 (pFGFR2α): 22.6 nM
Patients with partial responses (PRs) (advanced malignancies; 128 patients in parts 1 or 2): 9.4%
ORR among patients with FGFR mutations (advanced malignancies; parts 1 or 2): 23.1%
ORR among patients with FGFR rearrangements (advanced malignancies; parts 1 or 2): 25.0%

Compound: pemigatinib + docetaxel [Pemi/doc]
Inhibition of FGFR2α phosphorylation at trough of steady state (phosphorylated FGFR2α; [3]): exceeded 50%
ORR (95% CI) (advanced solid tumors; pemigatinib 13.5 mg ID): 14.3%
DOR, individual responder (advanced solid tumors; urothelial tract/bladder cancer, FGF10 amplification): 12.5 months
Alopecia (TEAE) ([2]; pemigatinib 13.5 mg ID): 3 (42.9) n (%)
Anemia (TEAE) ([2]; pemigatinib 13.5 mg ID): 4 (57.1) n (%)
Constipation (TEAE) ([2]; pemigatinib 13.5 mg ID): 3 (42.9) n (%)
Dehydration (TEAE) ([2]; pemigatinib 13.5 mg ID): 5 (71.4) n (%)
Diarrhea (TEAE) ([2]; pemigatinib 13.5 mg ID): 6 (85.7) n (%)
Diarrhea TEAE, patients ([2]; pemigatinib 13.5 mg ID): 85.7%
Dose interruptions because of TEAEs, patients ([2]; pemigatinib 13.5 mg ID): 42.9%
Dysgeusia (TEAE) ([2]; pemigatinib 13.5 mg ID): 3 (42.9) n (%)
Fatigue (TEAE) ([2]; pemigatinib 13.5 mg ID): 6 (85.7) n (%)
Fatigue TEAE, patients ([2]; pemigatinib 13.5 mg ID): 85.7%
Hyperphosphatemia (TEAE) ([2]; pemigatinib 13.5 mg ID): 6 (85.7) n (%)
Hyperphosphatemia TEAE, patients ([2]; pemigatinib 13.5 mg ID): 85.7%
Nausea (TEAE) ([2]; pemigatinib 13.5 mg ID): 4 (57.1) n (%)
Neutropenia (TEAE) ([2]; pemigatinib 13.5 mg ID): 3 (42.9) n (%)
Stomatitis TEAE, patients ([2]; pemigatinib 13.5 mg ID): 28.6%
TEAEs related to the combination partner, patients ([2]; pemigatinib 13.5 mg ID): 71.4%
Taste disorder (TEAE) ([2]; pemigatinib 13.5 mg ID): 3 (42.9) n (%)
Vomiting (TEAE) ([2]; pemigatinib 13.5 mg ID): 3 (42.9) n (%)
Weight decreased (TEAE) ([2]; pemigatinib 13.5 mg ID): 3 (42.9) n (%)

Compound: pemigatinib + retifanlimab [Pemi/reti]
ORR (95% CI) (advanced solid tumors; Total (all pemigatinib doses)): 11.1%
DOR, individual responder (advanced solid tumors; pemigatinib 13.5 mg CD, ovarian cancer, no detectable FGF/FGFR alterations): 4.2 months
DOR, individual responder (advanced solid tumors; pemigatinib 13.5 mg CD, urothelial cancer, FGF3/4/19 amplification): 8.3 months
Alopecia (TEAE) ([2]; Total (all pemigatinib doses)): 6 (33.3) n (%)
Dehydration (TEAE) ([2]; Total (all pemigatinib doses)): 8 (44.4) n (%)
Diarrhea (TEAE) ([2]; Total (all pemigatinib doses)): 7 (38.9) n (%)
Dry mouth (TEAE) ([2]; Total (all pemigatinib doses)): 9 (50.0) n (%)
Fatigue (TEAE) ([2]; Total (all pemigatinib doses)): 11 (61.1) n (%)
Hyperphosphatemia (TEAE) ([2]; Total (all pemigatinib doses)): 11 (61.1) n (%)
Hyperphosphatemia TEAE, patients ([2]; Total (all pemigatinib doses)): 61.1%
Hypomagnesemia (TEAE) ([2]; Total (all pemigatinib doses)): 6 (33.3) n (%)
Pemigatinib-related TEAEs, patients ([2]; Total (all pemigatinib doses)): 94.4%
Stomatitis (TEAE) ([2]; Total (all pemigatinib doses)): 12 (66.7) n (%)
Stomatitis TEAE, patients ([2]; Total (all pemigatinib doses)): 66.7%
TEAEs related to the combination partner, patients ([2]; Total (all pemigatinib doses)): 88.9%
Stomatitis TEAE, patients ([2]; pemigatinib 13.5 mg CD): 77.8%

Further lines, with some results ahead:

Inhibition of FGFR2α phosphorylation at trough of steady state (phosphorylated FGFR2α; pemigatinib 13.5 mg ID): 31%
Compound: pemigatinib + gemcitabine + cisplatin [Pemi/gem/cis]
ORR (95% CI) (advanced solid tumors; Total (all pemigatinib doses)): 37.5%
DOR, individual responder (advanced solid tumors; pemigatinib 13.5 mg ID, anal cancer, no detectable FGF/FGFR alterations): 5.8 months
DOR, individual responder (advanced solid tumors; pemigatinib 13.5 mg ID, ovarian cancer, no detectable FGF/FGFR alterations): 6.6 months
Alanine aminotransferase increased (TEAE) ([2]; Total (all pemigatinib doses)): 4 (50.0) n (%)
Alopecia TEAE, patients ([2]; Total (all pemigatinib doses)): 12.5%
Anemia (TEAE) ([2]; Total (all pemigatinib doses)): 8 (100.0) n (%)
Aspartate aminotransferase increased (TEAE) ([2]; Total (all pemigatinib doses)): 4 (50.0) n (%)
Blood creatinine increased (TEAE) ([2]; Total (all pemigatinib doses)): 5 (62.5) n (%)
Constipation (TEAE) ([2]; Total (all pemigatinib doses)): 5 (62.5) n (%)
Dehydration (TEAE) ([2]; Total (all pemigatinib doses)): 3 (37.5) n (%)
Diarrhea (TEAE) ([2]; Total (all pemigatinib doses)): 4 (50.0) n (%)
Dizziness (TEAE) ([2]; Total (all pemigatinib doses)): 3 (37.5) n (%)
Dose interruptions because of TEAEs, patients ([2]; Total (all pemigatinib doses)): 87.5%
Dose reductions because of TEAEs, patients ([2]; Total (all pemigatinib doses)): 12.5%
Dry mouth (TEAE) ([2]; Total (all pemigatinib doses)): 3 (37.5) n (%)
Fatigue (TEAE) ([2]; Total (all pemigatinib doses)): 5 (62.5) n (%)
Hyperphosphatemia (TEAE) ([2]; Total (all pemigatinib doses)): 4 (50.0) n (%)
Hyperphosphatemia TEAE, patients ([2]; Total (all pemigatinib doses)): 50.0%
Hypokalemia (TEAE) ([2]; Total (all pemigatinib doses)): 3 (37.5) n (%)
Hyponatremia (TEAE) ([2]; Total (all pemigatinib doses)): 4 (50.0) n (%)
Nausea (TEAE) ([2]; Total (all pemigatinib doses)): 5 (62.5) n (%)
Neutropenia (TEAE) ([2]; Total (all pemigatinib doses)): 4 (50.0) n (%)
Pemigatinib-related TEAEs, patients ([2]; Total (all pemigatinib doses)): 87.5%
Stomatitis (TEAE) ([2]; Total (all pemigatinib doses)): 3 (37.5) n (%)
TEAEs related to the combination partner, patients ([2]; Total (all pemigatinib doses)): 100.0%
Thrombocytopenia (TEAE) ([2]; Total (all pemigatinib doses)): 5 (62.5) n (%)
Vomiting (TEAE) ([2]; Total (all pemigatinib doses)): 3 (37.5) n (%)
White blood cell count decreased (TEAE) ([2]; Total (all pemigatinib doses)): 4 (50.0) n (%)
Anemia TEAE, patients ([2]; pemigatinib 13.5 mg ID): 100.0%

Inhibition of FGFR2α phosphorylation at trough of steady state (phosphorylated FGFR2α; [3]): exceeded 50%
Compound: pemigatinib + pembrolizumab [Pemi/pembro]
ORR (95% CI) (advanced solid tumors; Total (all pemigatinib doses)): 26.9%
DOR, individual responder (advanced solid tumors; pemigatinib 13.5 mg ID, urothelial tract/bladder cancer, FGFR3 p.S249C mutation): 50.3 months
Alanine aminotransferase increased (TEAE) ([2]; Total (all pemigatinib doses)): 8 (30.8) n (%)
Alopecia (TEAE) ([2]; Total (all pemigatinib doses)): 11 (42.3) n (%)
Anemia (TEAE) ([2]; Total (all pemigatinib doses)): 12 (46.2) n (%)
Aspartate aminotransferase increased (TEAE) ([2]; Total (all pemigatinib doses)): 8 (30.8) n (%)
Decreased appetite (TEAE) ([2]; Total (all pemigatinib doses)): 11 (42.3) n (%)
Diarrhea (TEAE) ([2]; Total (all pemigatinib doses)): 12 (46.2) n (%)
Dose interruptions because of TEAEs, patients ([2]; Total (all pemigatinib doses)): 57.7%
Dose reductions because of TEAEs, patients ([2]; Total (all pemigatinib doses)): 7.7%
Dry eye (TEAE) ([2]; Total (all pemigatinib doses)): 8 (30.8) n (%)
Dry mouth (TEAE) ([2]; Total (all pemigatinib doses)): 9 (34.6) n (%)
Fatigue TEAE, patients ([2]; Total (all pemigatinib doses)): 26.9%
Hyperphosphatemia (TEAE) ([2]; Total (all pemigatinib doses)): 19 (73.1) n (%)
Pemigatinib-related TEAEs, patients ([2]; Total (all pemigatinib doses)): 88.5%
Stomatitis (TEAE) ([2]; Total (all pemigatinib doses)): 9 (34.6) n (%)
TEAEs related to the combination partner, patients ([2]; Total (all pemigatinib doses)): 69.2%
Alopecia TEAE, patients ([2]; pemigatinib 13.5 mg CD): 55.6%
Dry mouth TEAE, patients ([2]; pemigatinib 13.5 mg CD): 55.6%
Hyperphosphatemia TEAE, patients ([2]; pemigatinib 13.5 mg CD): 55.6%
Hyperphosphatemia TEAE, patients ([2]; pemigatinib 13.5 mg ID): 78.6%

Inhibition of FGFR2α phosphorylation at trough of steady state (phosphorylated FGFR2α; [3]): exceeded 50%
Compound: pemigatinib + trastuzumab [Pemi/tras]
ORR (95% CI) (advanced solid tumors; pemigatinib 13.5 mg ID): 0%
Alopecia (TEAE) ([2]; pemigatinib 13.5 mg ID): 5 (83.3) n (%)
Alopecia TEAE, patients ([2]; pemigatinib 13.5 mg ID): 83.3%
Anemia (TEAE) ([2]; pemigatinib 13.5 mg ID): 2 (33.3) n (%)
Constipation (TEAE) ([2]; pemigatinib 13.5 mg ID): 2 (33.3) n (%)
Cough (TEAE) ([2]; pemigatinib 13.5 mg ID): 4 (66.7) n (%)
Decreased appetite (TEAE) ([2]; pemigatinib 13.5 mg ID): 3 (50.0) n (%)
Diarrhea (TEAE) ([2]; pemigatinib 13.5 mg ID): 3 (50.0) n (%)
Dry eye (TEAE) ([2]; pemigatinib 13.5 mg ID): 2 (33.3) n (%)
Dry mouth (TEAE) ([2]; pemigatinib 13.5 mg ID): 4 (66.7) n (%)
Dyspepsia (TEAE) ([2]; pemigatinib 13.5 mg ID): 2 (33.3) n (%)
Dyspnea (TEAE) ([2]; pemigatinib 13.5 mg ID): 2 (33.3) n (%)
Epistaxis (TEAE) ([2]; pemigatinib 13.5 mg ID): 2 (33.3) n (%)
Fatigue (TEAE) ([2]; pemigatinib 13.5 mg ID): 2 (33.3) n (%)
Fatigue TEAE, patients ([2]; pemigatinib 13.5 mg ID): 33.3%
Headache (TEAE) ([2]; pemigatinib 13.5 mg ID): 2 (33.3) n (%)
Hyperphosphatemia (TEAE) ([2]; pemigatinib 13.5 mg ID): 5 (83.3) n (%)
Hyperphosphatemia TEAE, patients ([2]; pemigatinib 13.5 mg ID): 83.3%
Nausea (TEAE) ([2]; pemigatinib 13.5 mg ID): 2 (33.3) n (%)
Pemigatinib-related TEAEs, patients ([2]; pemigatinib 13.5 mg ID): 83.3%
Pyrexia (TEAE) ([2]; pemigatinib 13.5 mg ID): 2 (33.3) n (%)
Sinusitis (TEAE) ([2]; pemigatinib 13.5 mg ID): 3 (50.0) n (%)
Stomatitis (TEAE) ([2]; pemigatinib 13.5 mg ID): 2 (33.3) n (%)
TEAEs related to the combination partner, patients ([2]; pemigatinib 13.5 mg ID): 50.0%
Taste disorder (TEAE) ([2]; pemigatinib 13.5 mg ID): 2 (33.3) n (%)
Upper respiratory tract infection (TEAE) ([2]; pemigatinib 13.5 mg ID): 2 (33.3) n (%)
